Sampled rows, rich in hits. Any-hit rate of the full collection: about 0.74%.
G6PDH counter = L. mesenteroides G6PDH inhibition counter-screen; Purified L. mesenteroides G6PDH, diaphorase/resazurin coupled fluorescence, 45 min; inhibition, % at 5 µM; 200,000 tested, 0.12% active; AID 1020; in the data active = inhibition above about 50%
HKDC1 inhibitor = blocks human hexokinase HKDC1 activity; inhibition, % at 20 µM; AID 493160; 340,000 tested, 0.16% active; Q2TB90; recombinant HKDC1, G6PDH/diaphorase resazurin coupled fluorescence;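 active = inhibition above about 35% when tested at 20 µM, limit read from the data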;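 note: plate controls were DMSO wells with enzyme for no effect and DMSO wells lacking enzyme for full effect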
Target sequence (Q2TB90 whole entry, looked up): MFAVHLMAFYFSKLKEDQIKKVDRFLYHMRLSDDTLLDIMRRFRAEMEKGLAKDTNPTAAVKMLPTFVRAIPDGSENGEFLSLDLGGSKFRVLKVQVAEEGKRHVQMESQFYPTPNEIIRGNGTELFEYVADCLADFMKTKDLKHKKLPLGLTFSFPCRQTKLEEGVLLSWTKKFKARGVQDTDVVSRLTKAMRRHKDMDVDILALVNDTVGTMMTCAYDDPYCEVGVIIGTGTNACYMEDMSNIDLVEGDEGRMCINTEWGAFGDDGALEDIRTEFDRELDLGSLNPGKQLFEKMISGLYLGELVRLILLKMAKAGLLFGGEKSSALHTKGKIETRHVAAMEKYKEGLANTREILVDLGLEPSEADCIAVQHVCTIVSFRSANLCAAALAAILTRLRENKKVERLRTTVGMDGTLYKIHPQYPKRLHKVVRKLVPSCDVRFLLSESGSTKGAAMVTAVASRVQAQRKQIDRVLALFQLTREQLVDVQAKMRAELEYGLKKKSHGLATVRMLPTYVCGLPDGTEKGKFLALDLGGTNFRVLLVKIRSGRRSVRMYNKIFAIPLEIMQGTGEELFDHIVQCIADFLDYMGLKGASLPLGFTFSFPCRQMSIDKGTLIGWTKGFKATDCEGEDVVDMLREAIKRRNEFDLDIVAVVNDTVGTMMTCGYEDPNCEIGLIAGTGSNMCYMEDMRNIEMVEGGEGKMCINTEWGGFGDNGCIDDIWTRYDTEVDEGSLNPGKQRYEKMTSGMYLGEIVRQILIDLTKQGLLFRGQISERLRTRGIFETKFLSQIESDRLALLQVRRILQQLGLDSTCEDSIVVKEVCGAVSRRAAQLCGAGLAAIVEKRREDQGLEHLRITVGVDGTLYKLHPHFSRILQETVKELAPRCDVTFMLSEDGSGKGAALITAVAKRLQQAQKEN
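Incubation: 90 min at room temperature in dark / Material: recombinant HKDC1 (HK5) hexokinase enzyme, produced in-house / Quantity: enzyme 5 µg/mL final / Compound: one dose of 20 µM, 1% DMSO / Reagent: glucose and ATP substrates / Buffer or medium: Tris pH 8.0 buffer with MgCl2, Tween-20, BSA, BME / Technique: resorufin fluorescence at 613 nm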
Diaphorase inh = counter-screen for diaphorase-based assays: diaphorase inhibitors and chemical oxidizers. diaphorase resazurin-to-resorufin fluorescence, NADH, 16 min; bacterial (C. kluyveri) enzyme, not human. inhibition, % at 20 µM. 190,000 tested, 0.69% active. AID 1217;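 active = primary screen inhibition at 20 µM above a set limit, cut at about 50% in these data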;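 note: plate controls were DMSO with full reaction for no effect and wells lacking NADH for full effect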
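Detection: fluorescence of resorufin formed from resazurin, Ex 544/Em 590 nm; test system: Clostridium kluyveri diaphorase enzyme; amount: 0.14 U/mL diaphorase, enzyme working solution; times: 16-min room-temperature incubation before reading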
Arbovirus anti = blocks arbovirus infection; arbovirus infection cell-based antiviral screen; inhibition, % at 10 µM; 200,000 tested, 0.37% active; in the data active = inhibition above about 30%
Diaph act CS = activates diaphorase or chemically reduces, flagging diaphorase assay artifacts. activation factor at 20 µM. AID 1229. 190,000 tested, 0.005% active. Diaphorase/resazurin coupled assay, resorufin fluorescence, 16 min; hits give high values; 1 = vehicle wells, 0 = NADH-free wells;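 active = diaphorase activity raised at least twofold by the compound at 20 µM; inactive = activation factor below 2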
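Material: purified diaphorase enzyme from Clostridium kluyveri / Medium: HEPES pH 7.4 buffer with MgCl2 and Tween 20 / Schedule: enzyme reaction of 16 min at room temperature / Measured by: resorufin fluorescence, excitation 544 nm, emission 590 nm / Evaluation: rise in resorufin formation, marking diaphorase activation or chemical reduction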
Active calls of the source: *; / = no result shown.

SMILES | G6PDH counter | HKDC1 inhibitor | Diaphorase inh | Arbovirus anti | Diaph act CS
Cn1c2ccccc2c(=O)n2c(=O)c3ccccc3cc12 | 51* | / | 16 | 0 | 0.8
CC(C)OCc1ccc(C(=O)N2CCN(CC(=O)N3CCCC3)CC2)cc1 | / | -5 | / | / | /
O=C(O)c1ccccc1Sc1c([N+](=O)[O-])cc(C(F)(F)F)cc1[N+](=O)[O-] | 5 | -8 | 11 | 31* | 0.9
C=CC(=O)Nc1cccc(Oc2cc(Cl)nc3[nH]ccc23)c1 | / | 7 | / | / | /
COC(=O)c1c[nH]c2c1-c1cc(C(=O)OCc3ccccc3)n(S(=O)(=O)c3ccc(C)cc3)c1C(=O)C2=O | / | 26 | / | / | /
CN1CC[C@]2(CCN3CCc4c(oc5ccccc45)[C@@H]3C2)N(C)C1=O | / | -4 | / | / | /
CC1(c2ccccc2)NC(=O)N(CC(=O)N(CC(=O)Nc2ccccc2C(F)(F)F)Cc2ccco2)C1=O (stereo not drawn) | / | -2 | / | / | /
CSc1ccc(/C=N/NC(=O)c2ccccc2Cl)cc1 | 0 | 1 | 58* | -7 | 0.4
O=c1c(Cl)c(O)c2cccc3c4ccccc4n1c23 | 3 | 20 | 52* | 12 | 0.5
COc1ccc(C(=O)c2c(C(F)(F)F)oc3c2C(=O)c2ccccc2C3=O)cc1OC | 59* | 20 | 18 | -33 | 0.8
Cc1cc(C)c(S(=O)(=O)N2CCN(C(=O)c3cc4ccccc4oc3=O)CC2)c(C)c1 | / | -1 | / | / | /
Nn1cc(-c2ccccc2)nc1SCC(=O)N1CCN(S(=O)(=O)c2ccc3ccccc3c2)CC1 | -2 | 0 | 26 | 4 | 0.7
Cc1ccc(NC(=O)/C(=C/C=C/c2ccccc2)NC(=O)c2ccccc2)cc1 | -11 | 1 | 17 | 30* | 0.8
CN1CCN(c2nc3c(c(=O)[nH]c(=O)n3C)n2Cc2ccc([N+](=O)[O-])cc2)CC1 | / | -4 | / | / | /
O=c1cc(N2CCc3ccccc32)[nH]c(=O)n1-c1ccc(Cl)cc1 | -1 | -15 | 17 | 6 | 0.8
O=C(NNC(=O)c1cccs1)c1ccc([N+](=O)[O-])cc1 | 12 | 4 | 0 | 35* | 1
O=C(CSc1nccc(=O)[nH]1)N1N=C2/C(=C/c3ccco3)CCCC2C1c1ccco1 (stereo not drawn) | 5 | 6 | 18 | 49* | 0.8
COc1cccc2c1OC1(C)CC2NC(=O)N1c1cccc(C(=O)Nc2ccc3c(c2)OCCO3)c1 (stereo not drawn) | 0 | -1 | 8 | -4 | 0.9
Cc1ccc(CCNC(=O)CC(C)CC2=NS(=O)(=O)c3ccccc3N2)cc1 (stereo not drawn) | / | -2 | / | / | /
COc1ccc(CNc2ccncc2)c(OC)c1OC | / | 0 | / | / | /
CCOc1ccc(CNc2ccc(N3CCCC3)cc2)cc1 | -20 | 19 | 75* | -16 | 0.3
COCCn1c(C)cc(C(=O)CSc2nc3ccccc3c(=O)n2Cc2ccco2)c1C | 4 | -4 | 13 | -1 | 0.9
CCCC(=O)NC(c1ccco1)c1cc([N+](=O)[O-])c2cccnc2c1O (stereo not drawn) | 56* | 4 | 38 | -24 | 0.6
CCN(CC)c1cccc(OCC(=O)N2c3ccccc3CC2C)c1 (stereo not drawn) | / | 1 | / | / | /
COC(=O)c1c(C)[nH]c(C(=O)OCC(=O)c2ccc(C)s2)c1C | / | -1 | / | / | /
SMILES | G6PDH counter | HKDC1 inhibitor | Diaphorase inh | Arbovirus anti | Diaph act CS
Cn1cccc1/C=N/n1c(-c2ccc(Cl)cc2Cl)n[nH]c1=S | -12 | -3 | 72* | 9 | 0.3
COc1ccc(/C=N/NC(=O)c2nn(-c3ccccc3)c(=O)c3c(N)scc23)cc1 | 30 | 23 | 57* | -7 | 0.4
Nc1ccccc1NC1CCCCC1 | 10 | 0 | 82* | 0 | 0.2
COC(=O)CN1C(=O)N/C(=C/c2cc(OC)c(OC)cc2C)C1=O | 14 | -8 | -15 | -4 | 1.1
Cc1cnc(NC(=O)c2ccc(-c3nc4ccccc4s3)o2)s1 | 1 | 6 | 28 | 51* | 0.7
COc1ccc(-c2cc3nc(-c4ccccc4)cc(N4CCC(O)CC4)n3n2)cc1 | 17 | -5 | 50* | -13 | 0.5
O=[N+]([O-])c1ccc(NCCNCCOc2nonc2-c2ccccc2)c([N+](=O)[O-])c1 | 5 | -2 | 4 | 30* | 1
S=c1[nH]nc(-c2ccc(Cl)cc2Cl)n1-c1ccc2c(c1)OCCO2 | / | 5 | / | / | /
O=[N+]([O-])c1cc(Cl)c(O)c2ncccc12 | 59* | 9 | 41 | -21 | 0.6
COc1ccc(C(=O)Nc2cc(Cl)ccc2OC(=O)c2ccc(OC)cc2)cc1 | 6 | -2 | 16 | 17 | 0.8
CCC/C(O)=C1\C(=O)CC(c2ccccc2)CC1=NCCc1c(C)[nH]c2ccc(C)cc12 (stereo not drawn) | 4 | -5 | 10 | -7 | 0.9
Cc1ccc(S(=O)(=O)Nc2c(C)n(C)n(-c3ccccc3)c2=O)cc1C(=O)NCc1ccco1 | / | -2 | / | / | /
CC(C)NC(=O)CCc1nc2cccnc2n1-c1ccccc1 | / | -2 | / | / | /
Oc1cccc(/C=N/NC(=S)NCCN2CCOCC2)c1O | 60* | 4 | 66* | -7 | 0.3
O=C(O)c1ccc2[nH]c3c(c2c1)CSCC3 | 13 | 0 | 30 | 31* | 0.7
CN1CCN(c2c([N+](=O)[O-])cnc3ccccc23)CC1 | / | -2 | / | / | /
O=c1ccc(S(=O)(=O)N2CCCC2)cn1Cc1ccc(Cl)cc1Cl | / | -1 | / | / | /
COc1ccc(S(=O)(=O)Nc2cc(Sc3ncn[nH]3)c(O)c3ccccc23)cc1 | 54* | / | 20 | -41 | 0.8
COc1ccc(F)cc1C(=O)C1CCCN(Cc2ccc(Oc3ncccn3)cc2)C1 (stereo not drawn) | 6 | -10 | 7 | 3 | 0.9
O=C(NCCCO)Nc1ccc2nc(-c3ccco3)c(-c3ccco3)nc2c1 | 29 | / | 60* | 33* | 0.4
CCc1nnc(NS(=O)(=O)c2ccc(NC(=O)COc3ccc4ccccc4c3)cc2)s1 | 11 | -5 | 13 | 42* | 0.9
NC(=O)CN1CCOCCN(CC(N)=O)CCOCC1 | 56* | 0 | 8 | / | 0.9
CCOC(=O)c1ccc(N=c2scc(C)n2CC)cc1 | -1 | 5 | 9 | 13 | 0.9
CC(=O)Nc1cccc(NC(=O)CSc2ccc(-c3ccco3)nn2)c1 | / | 10 | / | / | /
O=C(CSc1n[nH]c(-c2ccccc2)n1)Nc1ncc(Br)cc1Br | 1 | 48* | 59* | -3 | 0.4
COC(=O)CC(N)c1ccc(OC)c2ccccc12 (stereo not drawn) | 4 | -4 | 4 | 2 | 1
O=C(NC(=S)Nc1ccccn1)c1ccc(-c2ccccc2)cc1 | / | 5 | / | / | /
CCn1c(CNC(=O)c2ccco2)nnc1SCC(=O)Nc1cc(C(F)(F)F)ccc1Cl | -11 | 11 | 8 | 2 | 0.9

Source: PubChem
